Calls of active or inactive are those of the source. No cut-off for these calls is given here.
What was measured:
MCF7 [1] = test: Antiproliferative activity against human MCF7 cells assessed as DNA level at 100 nM measured after 6 days by calorimetric analysis; assay type: functional; conditions: MCF7, 144 h, read-out: GI
In short: (§1)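 MCF-7 cells in DMEM F12 with 5% FBS at 37 °C, 5% CO2, seeded at 100 000 cells/well in six-well plates. After 24 h, treated in triplicate for 6 days with graded doses or 0.1% ethanol vehicle; medium and ligand replaced every other day. DNA content by Burton assay, expressed as percent of vehicle control; three independent experiments, mean ± SD.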

SW480-ADH [2] = test: Induction of E-cadherin expression in human SW480-ADH cell at 10^-7 M after 48 hrs by Western blot analysis; assay type: functional, cell-based
In short: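 SW480-ADH cells grown in RPMI with 10% FCS, GlutaMAX and penicillin/streptomycin. Treated 48 h at 10^-7 M in charcoal-treated FCS medium; controls received matching vehicle. Anti-E-cadherin Western blot with β-tubulin as loading control and ECL detection. Values are mean fold-increase from two experiments.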

[3] = target: T1, Vitamin D3 receptor (Homo sapiens) (UniProt P11473); test: Transactivation of human VDR transfected in human SW480-ADH cells assessed as vitamin D response element-mediated transcriptional activity measured 8 hrs post infection by luciferase reporter gene assay; assay type: cell-based
T1 sequence (whole entry): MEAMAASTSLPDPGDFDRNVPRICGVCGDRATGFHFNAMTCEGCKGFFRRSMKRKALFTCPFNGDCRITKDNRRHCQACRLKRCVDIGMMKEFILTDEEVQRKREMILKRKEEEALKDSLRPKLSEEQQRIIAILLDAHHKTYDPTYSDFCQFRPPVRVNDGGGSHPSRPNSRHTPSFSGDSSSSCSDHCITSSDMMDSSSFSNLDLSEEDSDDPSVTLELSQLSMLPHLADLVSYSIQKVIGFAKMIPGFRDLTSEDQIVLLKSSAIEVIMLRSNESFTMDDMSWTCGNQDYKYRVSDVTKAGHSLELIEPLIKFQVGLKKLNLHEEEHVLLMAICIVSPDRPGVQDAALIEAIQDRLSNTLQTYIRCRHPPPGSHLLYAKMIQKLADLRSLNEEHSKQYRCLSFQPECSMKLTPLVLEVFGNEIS
In short: (§2)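 SW480-ADH cells, transfected in triplicate (JetPEI) with 4VDRE-DR3-tk-LUC reporter, four tandem consensus DR3 VDREs upstream of HSV tk promoter. Treated with graded concentrations in charcoal-treated FCS medium, read at 8 or 48 h. Firefly luciferase normalized to Renilla by dual luciferase assay; mean ± SD, n = 3.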

[4] = target: T1, Vitamin D3 receptor (Homo sapiens); test: Transactivation of human VDR transfected in human SW480-ADH cells assessed as vitamin D response element-mediated transcriptional activity measured 48 hrs post infection by luciferase reporter gene assay; assay type: cell-based; in short: as §2
SW480-ADH [5] = test: Induction of differentiation of human SW480-ADH cells to adhesive epithelial phenotype at 10^-7 M after 48 hrs by phase-contrast microscopy; assay type: functional, cell-based
In short: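 SW480-ADH cells in RPMI/10% FCS were exposed for 48 h to 10^-7 M compound or vehicle in charcoal-treated FCS medium. Adhesive epithelial morphology was judged by phase-contrast microscopy; a representative experiment is shown.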

[6] = target: T1, Vitamin D3 receptor (Homo sapiens); test: Transactivation of human VDR transfected in african green monkey COS7 cells after 24 hrs by luciferase reporter gene assay; assay type: cell-based; conditions: COS-7
In short: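 Transfected 16 h (Polyfect) with 62.5 ng WT VDR expression plasmid and 125 ng rat 24-hydroxylase promoter VDRE-luciferase. Then treated 24 h with graded concentrations in DMEM with 1% bovine growth serum, lysed, and assayed by dual luciferase; ±SD.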

MCF7 [7] = test: Antiproliferative activity against human MCF7 cells assessed as DNA level measured after 6 days by calorimetric analysis; assay type: functional, cell-based; in short: as §1
MCF7 [8] = test: Antiproliferative activity against human MCF7 cells assessed as DNA level at 1 nM measured after 6 days by calorimetric analysis; assay type: functional; conditions: MCF7, 144 h, read-out: GI; in short: as §1
MCF7 [9] = test: Antiproliferative activity against human MCF7 cells assessed as DNA level at 10 nM measured after 6 days by calorimetric analysis; assay type: functional; conditions: MCF7, 144 h, read-out: GI; in short: as §1

| Activity [3] | Activity [4] | Activity [6] | Structure (SMILES) | inhibition of growth at 0.1 µM (MCF7 [1]) | Activity (SW480-ADH [2]) | Activity (SW480-ADH [5]) | growth inhibition (GI) (MCF7 [7]) | inhibition of growth at 0.001 µM (MCF7 [8]) | inhibition of growth at 0.01 µM (MCF7 [9]) |
| --- | --- | --- | --- | --- | --- | --- | --- | --- | --- |
| Dose-dependent effect | Dose-dependent effect | – | C=C1/C(=C\C=C2/CCC[C@]3(C)[C@@H]([C@H](C)CCC[C@@](C)(O)CCO)CC[C@@H]23)C[C@@H](O)C[C@@H]1O | 53% | Active | Active | – | – | – |
| Dose-dependent effect | Dose-dependent effect | Active | C=C1/C(=C\C=C2/CCC[C@]3(C)[C@@H]([C@H](C)CCC[C@@](C)(O)[C@@H](C)CO)CC[C@@H]23)C[C@@H](O)C[C@@H]1O | 65% | Active | Active | – | – | – |
| – | – | – | C=C1/C(=C\C=C2/CCC[C@]3(C)[C@@H]([C@H](C)CCCC(C)(C)O)CC[C@@H]23)C[C@@H](O)C[C@@H]1O [CALCITRIOL] | 66% | – | – | Dose-dependent effect | 15% | 50% |

From ChEMBL document CHEMBL1782026, “Synthesis and biological evaluation of 1α,25-dihydroxyvitamin D(3) analogues hydroxymethylated at C-26” (2011)
